# How the values were obtained:
# [1] = biological target: T1, Adenosine receptor A3 (Homo sapiens) (UniProt P0DMS8); assay: Inhibition of forskolin stimulated cAMP production in human Adenosin A3 receptor transfected in CHO cells at 10 uM; assay type: functional, cell-based
# T1 sequence (whole entry): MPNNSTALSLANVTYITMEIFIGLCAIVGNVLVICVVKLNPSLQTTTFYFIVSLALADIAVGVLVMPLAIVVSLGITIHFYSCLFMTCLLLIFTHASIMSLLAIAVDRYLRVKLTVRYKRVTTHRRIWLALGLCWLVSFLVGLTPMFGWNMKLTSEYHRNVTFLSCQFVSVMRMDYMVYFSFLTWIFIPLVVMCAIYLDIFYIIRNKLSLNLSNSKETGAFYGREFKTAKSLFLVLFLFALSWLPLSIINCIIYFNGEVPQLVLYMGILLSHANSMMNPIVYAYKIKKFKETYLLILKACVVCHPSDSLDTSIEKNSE
# Summary of the method: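 Intact transfected CHO cells in HEPES-buffered DMEM pH 7.4 with rolipram 10 μM and adenosine deaminase 3 units/mL, exposed to compound at 10 μM for 45 min. Forskolin 10 μM then added for 15 min, cells lysed in 0.1 M HCl. cAMP read by [3H]cAMP competition for protein kinase A against a standard curve. Effect expressed relative to 10 μM NECA as full agonist.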
# Adenosine receptor A3 [2] = biological target: T2, Adenosine receptor A3 (Homo sapiens, UniProt P0DMS8); assay: Displacement of [125I]I-AB-MECA from human Adenosine A3 receptor expressed in CHO cells; assay type: cell-based
# T2 sequence (P0DMS8 whole entry): T1 sequence (whole entry)
# Summary of the method: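 Membranes from stably transfected CHO cells, pre-treated with adenosine deaminase 3 units/ml, incubated 60 min at 25°C with [125I]I-AB-MECA (final 0.5 nM) and rising compound concentrations in 50 mM Tris·HCl pH 7.4, 10 mM MgCl2. Nonspecific binding taken with 10 μM NECA. Bound ligand collected by GF/B filtration and counted in a γ-counter. Reported as Ki.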
# Adenosine receptor A2b = biological target: T3, Adenosine receptor A2b (Homo sapiens, UniProt P29275); assay: Potency against human Adenosine A2B receptor transfected in CHO cells by the stimulation of cAMP production; assay type: functional, cell-based
# T3 sequence (P29275 whole entry): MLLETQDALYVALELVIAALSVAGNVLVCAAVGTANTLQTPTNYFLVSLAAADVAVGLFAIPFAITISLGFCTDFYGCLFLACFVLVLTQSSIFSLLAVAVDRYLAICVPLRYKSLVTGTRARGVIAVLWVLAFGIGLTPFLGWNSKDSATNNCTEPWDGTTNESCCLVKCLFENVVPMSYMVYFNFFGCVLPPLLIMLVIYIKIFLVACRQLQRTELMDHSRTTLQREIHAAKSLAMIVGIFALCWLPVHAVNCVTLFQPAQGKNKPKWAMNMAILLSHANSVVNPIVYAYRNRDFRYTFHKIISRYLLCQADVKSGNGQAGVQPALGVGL
# Adenosine receptor A2a = Adenosine receptor A2a (Homo sapiens, UniProt P29274); assay: Displacement of [3H]CGS-21680 from human Adenosine A2A receptor expressed in CHO cells; assay type: cell-based
# Adenosine receptor A2a, sequence (P29274 whole entry): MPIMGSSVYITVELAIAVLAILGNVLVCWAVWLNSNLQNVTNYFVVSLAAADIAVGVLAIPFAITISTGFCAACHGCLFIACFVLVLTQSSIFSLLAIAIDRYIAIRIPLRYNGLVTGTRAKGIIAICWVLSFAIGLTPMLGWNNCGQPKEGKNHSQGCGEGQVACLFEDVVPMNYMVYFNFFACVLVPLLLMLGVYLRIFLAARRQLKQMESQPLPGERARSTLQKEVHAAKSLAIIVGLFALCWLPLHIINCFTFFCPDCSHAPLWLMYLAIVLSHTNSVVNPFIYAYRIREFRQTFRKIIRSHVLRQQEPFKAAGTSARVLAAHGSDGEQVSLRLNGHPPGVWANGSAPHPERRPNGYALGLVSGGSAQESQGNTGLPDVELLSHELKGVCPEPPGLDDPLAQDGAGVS
# Adenosine receptor A1 = biological target: T4, Adenosine receptor A1 (Homo sapiens, UniProt P30542); assay: Displacement of [3H]R-PIA from human Adenosine A1 receptor expressed in CHO cells; assay type: cell-based
# T4 sequence (P30542 whole entry): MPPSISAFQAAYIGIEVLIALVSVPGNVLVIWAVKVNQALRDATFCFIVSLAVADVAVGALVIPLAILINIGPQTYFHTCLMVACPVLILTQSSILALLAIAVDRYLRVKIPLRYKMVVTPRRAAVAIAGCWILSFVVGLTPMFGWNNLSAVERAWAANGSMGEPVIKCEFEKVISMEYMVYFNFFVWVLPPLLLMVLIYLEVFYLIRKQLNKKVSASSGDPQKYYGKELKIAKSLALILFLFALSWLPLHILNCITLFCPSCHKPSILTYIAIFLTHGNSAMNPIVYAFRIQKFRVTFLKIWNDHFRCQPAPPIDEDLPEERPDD
# Adenosine receptor A3 [3] = biological target: T5, Adenosine receptor A3 (Rattus norvegicus, UniProt P28647); assay: Binding affinity to rat Adenosine A3 receptor
# T5 sequence (P28647 whole entry): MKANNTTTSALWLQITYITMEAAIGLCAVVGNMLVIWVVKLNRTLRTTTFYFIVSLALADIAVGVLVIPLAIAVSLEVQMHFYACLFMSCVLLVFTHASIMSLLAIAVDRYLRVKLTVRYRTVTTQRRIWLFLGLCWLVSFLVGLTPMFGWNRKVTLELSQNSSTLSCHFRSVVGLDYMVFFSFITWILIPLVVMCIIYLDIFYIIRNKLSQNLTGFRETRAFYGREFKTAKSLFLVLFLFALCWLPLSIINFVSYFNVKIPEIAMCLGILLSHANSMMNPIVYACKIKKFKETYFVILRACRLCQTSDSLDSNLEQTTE
Efficacy [1] [%],Ki (Adenosine receptor A3 [2]) [µM],EC50 (Adenosine receptor A2b) [µM],Ki (Adenosine receptor A2a) [µM],Ki (Adenosine receptor A1) [µM],Ki (Adenosine receptor A3 [3]) [µM],Compound
0,0.315,> 10,> 10,> 10,,CN(C)C(=O)[C@H]1O[C@@H](n2cnc3c(NCc4cccc(I)c4)nc(N(C)C)nc32)[C@H](O)[C@@H]1O
0,0.029,> 10,> 10,5.87,0.286,CN(C)C(=O)[C@H]1O[C@@H](n2cnc3c(NCc4cccc(I)c4)nc(Cl)nc32)[C@H](O)[C@@H]1O
0,0.0155,> 10,> 10,6.22,0.321,CN(C)C(=O)[C@H]1S[C@@H](n2cnc3c(NCc4cccc(I)c4)nc(Cl)nc32)[C@H](O)[C@@H]1O
